Reference: ChEMBL document CHEMBL1137002, “Synthesis and electrochemistry of 2-ethenyl and 2-ethanyl derivatives of 5-nitroimidazole and antimicrobial activity against Giardia lamblia” (J Med Chem, 2009)
pEC50, pIC50: −log10 of the molar value. The source made the active and inactive calls. The rule behind the calls is not given here.

Columns and labels:
Giardia intestinalis [1] = assay: Antigiardial activity against Giardia lamblia trophozoites isolates after 2 days by bactiter-glo viability assay; assay type: functional, organism-based; conditions: Giardia duodenalis, 48 h; for pEC50: read-out: EC50; for EC50: read-out: pEC50 (converted)
HeLa = assay: Cytotoxicity against human HeLa cells after 2 days by Alamar blue assay; assay type: cell-based; conditions: 48 h
[2] = Therapeutic index, ratio of IC50 for human HeLa cells to EC50 for Giardia lamblia trophozoites isolates; assay type: cell-based; conditions: read-out: Ratio IC50/EC50
Giardia intestinalis [3] = assay: Antigiardial activity against metronidazole-resistant Giardia lamblia isolate 713 trophozoite after 2 days by bactiter-glo viability assay; assay type: functional, organism-based; conditions: Giardia duodenalis, isolate 713, 48 h
Procedure, shortened: (§1)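 Trophozoites from mid-log cultures in TYI-S-33 with 10% bovine serum and 1 mg/mL bovine bile, grown anaerobically. Mz-resistant lines kept on 50 μM Mz but grown without it for 2–3 days beforehand. 1000–2000 cells/well, 1:3 serial dilutions, final 20 μM to 0.4 nM. 2 days at 37 °C anaerobically. ATP luminescence read-out. EC50 taken by graphic extrapolation of concentration–response curves. Mean ± SE of three experiments.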

Giardia intestinalis [4] = assay: Antigiardial activity against metronidazole-sensitive Giardia lamblia isolate 713 trophozoite after 2 days by bactiter-glo viability assay; assay type: functional, organism-based; conditions: Giardia duodenalis, isolate 713, 48 h; procedure, shortened: as §1
Giardia intestinalis [5] = assay: Antigiardial activity against metronidazole-resistant Giardia lamblia isolate 106 trophozoite after 2 days by bactiter-glo viability assay; assay type: functional, organism-based; conditions: Giardia duodenalis, isolate 106, 48 h; procedure, shortened: as §1
Giardia intestinalis [6] = assay: Antigiardial activity against metronidazole-sensitive Giardia lamblia isolate 106 trophozoite after 2 days by bactiter-glo viability assay; assay type: functional, organism-based; conditions: Giardia duodenalis, isolate 106, 48 h; procedure, shortened: as §1
Mus musculus = assay: Toxicity in C57BL/6 mouse at 10 mg/kg, po after 3 days; assay type: organism-based; design: dose 10 mg/kg, route oral; conditions: in vivo, 72 h
Procedure, shortened: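 G. lamblia GS/M-infected adult C57BL/6 mice were watched for clinically observable untoward effects across the 3-day treatment period, which consisted of five oral gavage doses at 10 mg/kg in methylcellulose/PBS given from day 2 after infection.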

Giardia intestinalis [7] = assay: Antigiardial activity against Giardia lamblia GS/M trophozoites infected in C57BL/6 mouse assessed as reduction in live trophozoite number in small intestine at 10 mg/kg, po administered as 5 doses for 3 days relative to control; assay type: functional; conditions: for Activity: Giardia duodenalis
Procedure, shortened: (§2)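 Adult C57BL/6 mice infected orally with G. lamblia GS/M trophozoites; from 2 days post-infection, five oral gavage doses over 3 days (10 or 2 mg/kg), with controls given methylcellulose/PBS vehicle. Day 5: whole small intestine opened, placed in PBS on ice 10 min, shaken, and live trophozoites counted by hemocytometer under phase contrast. Mean ± SE of 3–7 animals; t test versus vehicle controls, p < 0.05.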

Giardia intestinalis [8] = assay: Antigiardial activity against Giardia lamblia GS/M trophozoites infected in C57BL/6 mouse assessed as parasite eradication in small intestine at 10 mg/kg, po administered as 5 doses for 3 days; assay type: functional, organism-based; design: dose 10 mg/kg; conditions: Giardia duodenalis; procedure, shortened: as §2
Giardia intestinalis [9] = assay: Antigiardial activity against Giardia lamblia GS/M trophozoites infected in C57BL/6 mouse assessed as reduction in live trophozoite number in small intestine at 2 mg/kg, po administered as 5 doses for 3 days; assay type: functional, organism-based; design: dose 2 mg/kg; conditions: Giardia duodenalis; procedure, shortened: as §2

Compound | pEC50 (Giardia intestinalis [1]) | pIC50 (HeLa) | selectivity ratio [2] | EC50 (Giardia intestinalis [1]) [nM] | pEC50 (Giardia intestinalis [3]) | pEC50 (Giardia intestinalis [4]) | pEC50 (Giardia intestinalis [5]) | pEC50 (Giardia intestinalis [6]) | Activity (Mus musculus) | Activity (Giardia intestinalis [7]) | Activity (Giardia intestinalis [8]) | Activity (Giardia intestinalis [9]) | fold change (FC) (Giardia intestinalis [7])
Cn1c([N+](=O)[O-])cnc1/C=C/c1cccc2ccccc12 | 7.00 | 4.00 | 1000 | – | – | – | – | – | – | – | – | – | –
Cn1c([N+](=O)[O-])cnc1/C=C/c1ccc(OC(F)(F)F)cc1 | – | 4.08 | 112 | 741 | – | – | – | – | – | – | – | – | –
COc1ccc(/C=C/c2ncc([N+](=O)[O-])n2C)c(OC)c1OC | – | < 4.00 | > 162 | 617 | – | – | – | – | – | – | – | – | –
Cc1cc(C)c(/C=C/c2ncc([N+](=O)[O-])n2C)c(C)c1 | – | – | 32 | 339 | 6.64 | 5.89 | 6.69 | 6.37 | – | – | – | – | –
Cn1c([N+](=O)[O-])cnc1/C=C/c1ccccc1Cl | – | < 4.00 | > 1380 | 72.4 | 7.52 | 6.94 | 7.22 | 6.60 | – | – | – | – | –
CC(=O)OC(c1ccc(Br)cc1)C(OC(C)=O)c1ncc([N+](=O)[O-])n1C (configuration not stated) | – | – | 436 | 224 | – | – | – | – | – | – | – | – | –
Cn1c([N+](=O)[O-])cnc1/C=C/c1ccsc1 | – | < 4.00 | > 1020 | 97.7 | 7.61 | 5.98 | 7.04 | 6.41 | Non-toxic | – | – | – | –
Cn1c([N+](=O)[O-])cnc1/C=C/c1ccccc1-c1ccccc1 | – | < 4.00 | > 117 | 851 | 6.46 | 5.34 | 6.27 | 5.91 | – | – | – | – | –
Cn1c([N+](=O)[O-])cnc1/C=C/c1ccccc1Br | – | 4.14 | 1480 | 49 | 7.74 | 6.93 | 7.38 | 6.55 | – | – | – | – | –
Cn1c([N+](=O)[O-])cnc1/C=C/c1ccc2c(c1)OCO2 | 7.16 | 4.13 | 1070 | 69.2 | – | – | – | – | – | – | – | – | –
COc1cccc(/C=C/c2ncc([N+](=O)[O-])n2C)c1 | – | < 4.00 | > 646 | 155 | – | – | – | – | – | – | – | – | –
Cn1c([N+](=O)[O-])cnc1/C=C/c1ccccc1I | – | < 4.00 | > 1660 | 60.3 | – | – | – | – | – | – | – | – | –
Cn1c([N+](=O)[O-])cnc1/C=C/c1ccc(Cl)cc1 | – | 4.04 | 1740 | 52.5 | 7.44 | 6.84 | 7.14 | 6.59 | – | – | – | – | –
Cn1c([N+](=O)[O-])cnc1/C=C/c1ccco1 | – | – | 2750 | 33.9 | 7.69 | 6.31 | 7.45 | 6.44 | Non-toxic | Active | Active | – | –
Cn1c([N+](=O)[O-])cnc1/C=C/c1ccc(Cl)cc1Cl | – | < 4.00 | > 427 | 234 | – | – | – | – | – | – | – | – | –
Cn1ccnc1/C=C/c1ncc([N+](=O)[O-])n1C | – | 4.04 | 1200 | 75.9 | 7.29 | 5.93 | 7.06 | 6.60 | Non-toxic | Active | Active | Active | –
Cc1ccc(C(Br)C(Br)c2ncc([N+](=O)[O-])n2C)cc1 (configuration not stated) | – | 4.95 | 174 | 64.6 | – | – | – | – | – | – | – | – | –
Cn1c([N+](=O)[O-])cnc1/C=C/c1ccc(Br)cc1 | – | 4.14 | 1480 | 49 | 8.09 | 7.04 | 7.14 | 6.70 | Non-toxic | inactive | – | inactive | –
Cn1c([N+](=O)[O-])cnc1/C=C/c1cccc(F)c1 | – | < 4.00 | > 2460 | 40.7 | 7.59 | 6.91 | 7.51 | 7.03 | Non-toxic | Active | Active | Active | –

Compound | pEC50 (Giardia intestinalis [1]) | pIC50 (HeLa) | selectivity ratio [2] | EC50 (Giardia intestinalis [1]) [nM] | pEC50 (Giardia intestinalis [3]) | pEC50 (Giardia intestinalis [4]) | pEC50 (Giardia intestinalis [5]) | pEC50 (Giardia intestinalis [6]) | Activity (Mus musculus) | Activity (Giardia intestinalis [7]) | Activity (Giardia intestinalis [8]) | Activity (Giardia intestinalis [9]) | fold change (FC) (Giardia intestinalis [7])
Cn1c([N+](=O)[O-])cnc1C(Br)C(Br)c1ccc(Br)cc1 (configuration not stated) | – | 5.10 | 23 | 347 | 6.74 | 6.32 | 6.67 | 5.54 | – | – | – | – | –
Cn1c([N+](=O)[O-])cnc1/C=C/c1ccccc1 | – | < 4.00 | > 2570 | 38.9 | 7.69 | 6.28 | 7.26 | 6.40 | Non-toxic | Active | Active | – | –
Cc1ccc(C(O)C(O)c2ncc([N+](=O)[O-])n2C)cc1 (configuration not stated) | – | < 4.00 | > 120 | 832 | – | – | – | – | – | – | – | – | –
Cc1ccc(CCc2ncc([N+](=O)[O-])n2C)cc1 | – | < 4.00 | > 357 | 282 | – | – | – | – | – | – | – | – | –
Cc1ncc([N+](=O)[O-])n1CCO [METRONIDAZOLE] | 5.58 | – | – | – | 5.83 | 4.35 | 5.40 | 4.59 | – | – | inactive | inactive | 1000
Cn1c([N+](=O)[O-])cnc1/C=C/c1ccc2ccccc2c1 | – | – | 1620 | 60.3 | – | – | – | – | – | – | – | – | –
Cn1c([N+](=O)[O-])cnc1/C=C/c1cccc(Br)c1 | – | 4.06 | 1860 | 46.8 | 7.49 | 6.90 | 7.37 | 6.94 | – | – | – | – | –
Cc1ccccc1/C=C/c1ncc([N+](=O)[O-])n1C | – | – | 1350 | 69.2 | – | – | – | – | – | – | – | – | –
CC(=O)OC(c1ccc(C)cc1)C(OC(C)=O)c1ncc([N+](=O)[O-])n1C (configuration not stated) | – | < 4.00 | > 319 | 316 | 6.76 | 5.29 | 6.29 | 5.51 | – | – | – | – | –
Cn1c([N+](=O)[O-])cnc1CCc1ccc(Br)cc1 | 5.94 | – | 85 | 1150 | – | – | – | – | – | – | – | – | –
Cc1cccc(/C=C/c2ncc([N+](=O)[O-])n2C)c1 | – | 4.51 | 776 | 39.8 | – | – | – | – | – | – | – | – | –
Cc1ccc(/C=C/c2ncc([N+](=O)[O-])n2C)cc1 | – | < 4.00 | – | 162 | – | – | – | – | – | – | – | – | –
Cn1c([N+](=O)[O-])cnc1/C=C/c1cccc(Cl)c1 | – | 4.52 | 1380 | 21.9 | – | – | – | – | – | – | – | – | –
Cn1c([N+](=O)[O-])cnc1CCc1ccccc1 | – | < 4.00 | > 474 | 209 | 6.99 | 5.30 | 6.76 | 5.59 | Non-toxic | – | – | – | –
Cn1c([N+](=O)[O-])cnc1C(O)C(O)c1ccc(Br)cc1 (configuration not stated) | – | 4.04 | 208 | 447 | – | – | – | – | – | – | – | – | –
CCOC(OCC)c1ccc(/C=C/c2ncc([N+](=O)[O-])n2C)cc1 | – | – | 1860 | 52.5 | 7.49 | 6.15 | 7.19 | 6.70 | – | – | – | – | –
Cn1c([N+](=O)[O-])cnc1/C=C/c1cccc(I)c1 | – | – | 339 | 93.3 | – | – | – | – | – | – | – | – | –
Cn1c([N+](=O)[O-])cnc1/C=C/c1cccs1 | – | 4.04 | 1120 | 81.3 | – | – | – | – | – | – | – | – | –
